Test system: U2OS
Experiment: Multiplex assay against U2OS
Assay type: toxicity, cell-based
Conditions: human
Method in brief: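 Per cents of healthy-nucleus cells form the tubulin, mitochondrial-mass and membrane-permeability phenotype values. Live cells were stained at seeding with Hoechst33342, BioTracker Green Microtubule Cytoskeleton Dye, MitoTracker Red and Annexin V Alexa Fluor 680. After compound addition they were imaged on a CQ1 microscope at 37°C and 5% CO2, and CellPathfinder machine-learning gating split them into Hoechst high-intensity objects or normal cells, normal cells into healthy, pyknosed or fragmented nuclei, and pyknosed cells into mitotic or apoptotic.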

[1] = 12 h, 1 µM, compound concentration 1 uM, replicate 1
[2] = 12 h, 1 µM, compound concentration 1 uM, replicate 2
[3] = 12 h, 10 µM, compound concentration 10 uM, replicate 1
[4] = 12 h, 10 µM, compound concentration 10 uM, replicate 2
[5] = 24 h, 1 µM, compound concentration 1 uM, replicate 1
[6] = 24 h, 1 µM, compound concentration 1 uM, replicate 2
[7] = 24 h, 10 µM, compound concentration 10 uM, replicate 1
[8] = 24 h, 10 µM, compound concentration 10 uM, replicate 2
[9] = 48 h, 1 µM, compound concentration 1 uM, replicate 1
[10] = 48 h, 1 µM, compound concentration 1 uM, replicate 2
[11] = 48 h, 10 µM, compound concentration 10 uM, replicate 1
[12] = 48 h, 10 µM, compound concentration 10 uM, replicate 2

## Cc1c(Cc2ccc3ccccc3n2)c2cc(F)ccc2n1CC(=O)O [TIMAPIPRANT]
[1]
  Population Apoptotic (%): 84%
  Population Fragmented Nuclei (%): 21%
  Population Healthy Nuclei (%): 69%
  Population Hoechst High Intensity Objects (%): 2%
  Population Membrane Permeable-Phenotype (%): 3%
  Population Mitochondria Different-Phenotype (%): 1%
  Population Mitotic Cells (%): 16%
  Population Normal (%): 97%
  Population Pyknosed Nuclei (%): 8%
  Population Tubulin-Different-Phenotype (%): 1%
  Total Cell Count: 298
[2]
  Population Apoptotic (%): 83%
  Population Fragmented Nuclei (%): 22%
  Population Healthy Nuclei (%): 70%
  Population Hoechst High Intensity Objects (%): 1%
  Population Membrane Permeable-Phenotype (%): 4%
  Population Mitochondria Different-Phenotype (%): 4%
  Population Normal (%): 98%
  Population Pyknosed Nuclei (%): 6%
  Population Tubulin-Different-Phenotype (%): 3%
  Total Cell Count: 94
[3]
  Population Apoptotic (%): 75%
  Population Fragmented Nuclei (%): 30%
  Population Healthy Nuclei (%): 62%
  Population Hoechst High Intensity Objects (%): 2%
  Population Membrane Permeable-Phenotype (%): 4%
  Population Mitochondria Different-Phenotype (%): 1%
  Population Mitotic Cells (%): 25%
  Population Normal (%): 97%
  Population Pyknosed Nuclei (%): 6%
  Population Tubulin-Different-Phenotype (%): 2%
  Total Cell Count: 244
[4]
  Population Apoptotic (%): 68%
  Population Fragmented Nuclei (%): 12%
  Population Healthy Nuclei (%): 75%
  Population Hoechst High Intensity Objects (%): 0%
  Population Membrane Permeable-Phenotype (%): 6%
  Population Mitochondria Different-Phenotype (%): 3%
  Population Mitotic Cells (%): 31%
  Population Normal (%): 99%
  Population Pyknosed Nuclei (%): 12%
  Population Tubulin-Different-Phenotype (%): 3%
  Total Cell Count: 132
[5]
  Population Apoptotic (%): 96%
  Population Fragmented Nuclei (%): 18%
  Population Healthy Nuclei (%): 73%
  Population Hoechst High Intensity Objects (%): 1%
  Population Membrane Permeable-Phenotype (%): 6%
  Population Mitochondria Different-Phenotype (%): 3%
  Population Mitotic Cells (%): 3%
  Population Normal (%): 98%
  Population Pyknosed Nuclei (%): 7%
  Population Tubulin-Different-Phenotype (%): 4%
  Total Cell Count: 371
[6]
  Population Apoptotic (%): 100%
  Population Fragmented Nuclei (%): 19%
  Population Membrane Permeable-Phenotype (%): 7%
  Population Mitochondria Different-Phenotype (%): 2%
  Population Mitotic Cells (%): 0%
  Population Tubulin-Different-Phenotype (%): 3%
  Total Cell Count: 117
[7]
  Population Apoptotic (%): 94%
  Population Fragmented Nuclei (%): 26%
  Population Healthy Nuclei (%): 66%
  Population Hoechst High Intensity Objects (%): 1%
  Population Membrane Permeable-Phenotype (%): 6%
  Population Mitochondria Different-Phenotype (%): 2%
  Population Mitotic Cells (%): 5%
  Population Normal (%): 98%
  Population Pyknosed Nuclei (%): 6%
  Population Tubulin-Different-Phenotype (%): 3%
  Total Cell Count: 278
[8]
  Population Apoptotic (%): 72%
  Population Fragmented Nuclei (%): 18%
  Population Healthy Nuclei (%): 74%
  Population Hoechst High Intensity Objects (%): 0%
  Population Membrane Permeable-Phenotype (%): 8%
  Population Mitotic Cells (%): 27%
  Population Normal (%): 100%
  Population Pyknosed Nuclei (%): 7%
  Total Cell Count: 152
[9]
  Population Apoptotic (%): 88%
  Population Fragmented Nuclei (%): 16%
  Population Healthy Nuclei (%): 77%
  Population Hoechst High Intensity Objects (%): 1%
  Population Membrane Permeable-Phenotype (%): 4%
  Population Mitochondria Different-Phenotype (%): 3%
  Population Mitotic Cells (%): 11%
  Population Normal (%): 98%
  Population Pyknosed Nuclei (%): 6%
  Population Tubulin-Different-Phenotype (%): 3%
  Total Cell Count: 536
[10]
  Population Apoptotic (%): 90%
  Population Fragmented Nuclei (%): 22%
  Population Healthy Nuclei (%): 71%
  Population Hoechst High Intensity Objects (%): 2%
  Population Membrane Permeable-Phenotype (%): 12%
  Population Mitochondria Different-Phenotype (%): 5%
  Population Mitotic Cells (%): 10%
  Population Normal (%): 97%
  Population Tubulin-Different-Phenotype (%): 6%
  Total Cell Count: 168
[11]
  Population Apoptotic (%): 100%
  Population Fragmented Nuclei (%): 19%
  Population Healthy Nuclei (%): 74%
  Population Hoechst High Intensity Objects (%): 0%
  Population Membrane Permeable-Phenotype (%): 3%
  Population Mitochondria Different-Phenotype (%): 1%
  Population Mitotic Cells (%): 0%
  Population Normal (%): 99%
  Population Pyknosed Nuclei (%): 6%
  Population Tubulin-Different-Phenotype (%): 1%
  Total Cell Count: 392
[12]
  Population Apoptotic (%): 92%
  Population Fragmented Nuclei (%): 13%
  Population Healthy Nuclei (%): 80%
  Population Hoechst High Intensity Objects (%): 2%
  Population Membrane Permeable-Phenotype (%): 5%
  Population Mitochondria Different-Phenotype (%): 3%
  Population Mitotic Cells (%): 7%
  Population Normal (%): 97%
  Population Tubulin-Different-Phenotype (%): 3%
  Total Cell Count: 204

Reference: ChEMBL document CHEMBL5058577, “EUbOPEN Chemogenomics Library 2 (Multiplex)” (2022)
